Rin1 Abl inh: human Rin1-Abl interaction inhibition. TR-FRET Rin1/Abl binding, biochemical. P00519+Q13671. 360,000 compounds, 0.4% hits. inhibition, % at 7.35 µM; in the data active = inhibition above about 5%, passing the limit was not always enough
PKA-R2B activ: activators of human PKA-R2B complex; P22694+P31323; PKA-R2B holoenzyme dissociation, Cy5-IP20 fluorescence polarization; R2B truncated from residue 108, S112A mutant; 0% DMSO only, 100% 113 µM cGMP; activation, % at 11.4 µM; 340,000 compounds, 0.079% hits; AID 504700;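 active = activation above a cutoff set at the mean over all compounds plus 3 SD, cut at about 18% in these data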;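 note: higher means more holoenzyme dissociation and a rise in polarization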
Target sequence (P31323 whole entry, looked up, other chains not shown, the tested form may be a part): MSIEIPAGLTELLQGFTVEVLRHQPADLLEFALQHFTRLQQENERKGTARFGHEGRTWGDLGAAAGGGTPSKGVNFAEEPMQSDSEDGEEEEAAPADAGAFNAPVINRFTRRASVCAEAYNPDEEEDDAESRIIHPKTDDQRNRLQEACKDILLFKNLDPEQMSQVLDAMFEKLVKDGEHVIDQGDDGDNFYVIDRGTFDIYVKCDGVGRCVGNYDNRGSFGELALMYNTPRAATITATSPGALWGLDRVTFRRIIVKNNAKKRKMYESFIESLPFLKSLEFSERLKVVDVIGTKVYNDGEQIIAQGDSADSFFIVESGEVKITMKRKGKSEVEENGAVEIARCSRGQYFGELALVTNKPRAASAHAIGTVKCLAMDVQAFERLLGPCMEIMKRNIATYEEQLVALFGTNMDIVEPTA
H9c2 protect: myocardial damage modulation in H9c2 cells; H9c2 cardiomyocytes, H2O2 injury protection, ATPLite, 2 h; protection from H2O2 cell death, % at 20 µM; 360,000 compounds, 0.63% hits; AID 588492;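 active = compounds giving at least 50% protection of heart cells from peroxide-induced death in the single-dose screen, raw or plate-pattern-corrected value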;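 note: 0% = DMSO wells with peroxide and 100% = DMSO wells without peroxide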
Tb MetRS inh: blocks T. brucei methionyl-tRNA synthetase activity; purified T. brucei MetRS, ATP depletion, Kinase-Glo luminescence; inhibition, % at 11.9 µM; 360,000 compounds, 0.4% hits; AID 624268;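 active = inhibition above a per-plate cutoff of the control wells' mean inhibition plus 3 SD, cut at about 5.5% in these data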;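 note: 0% = DMSO wells median and 100% = median of wells with control inhibitor compound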
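Test system – parasite MetRS enzyme · Reagent – substrates ATP, L-methionine and bulk Escherichia coli tRNA · Doses – 11.9 µM compound single dose, 0.9% DMSO · Times – 15 min enzyme-compound preincubation, 2 h reaction, 10 min detection, 25 °C · Signal – Kinase-Glo luminescence, ATP depletion format · Controls – DMSO-only wells as low control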
PKA-R1A activ: activators of PKA-R1A complex. 340,000 compounds, 0.083% hits. PKA-R1A dissociation, Cy5-IP20 fluorescence polarization; scaled: DMSO 0%, 113 µM cGMP 100%. activation, % at 11.4 µM. AID 504707. P00514+P68181;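 active = percent activation above the mean of all tested compounds plus 3 SD, cut at about 19% in these data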;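 note: higher means more PKAc released from R1A so a rise in polarization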
Rin1 Abl conf: confirmation of inhibitors of human Rin1-Abl interaction | TR-FRET Rin1-Abl binding, purified proteins | 1,300 compounds, 49% hits | inhibition, % at 7.35 µM | shares compounds with Rin1 Abl inh
GFP quench: quenches GFP fluorescence, counter-screen for Rin1-Abl inhibitors. shares compounds with Rin1 Abl inh. inhibitors/quenchers counterscreen. inhibition, % at 6.75 µM. 1,300 compounds, 8.5% hits. AID 602125;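 note: ABL1-eGFP fusion protein alone without its partner RIN1-SBP; 0% = protein with vehicle and 100% = wells lacking protein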
GFP quench dose: quenches GFP in dose response, Rin1-Abl counter-screen | shares compounds with Rin1 Abl inh | GFP fluorescence interference/quenching counterscreen | IC50, µM | 230 tested, under 10 active; call rule not given here;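 note: ABL1-eGFP fusion protein alone without its RIN1 binding partner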
An asterisk follows results filed as active; . = no result given. Only some compounds are listed: those with a hit (about 1.5% of all), similar ones and a draw of the others. Cut-off read from the data, not from the text of the source, unless noted: active = inhibition above about 6.5%; inactive = the rest.

SMILES	Rin1 Abl inh	PKA-R2B activ	H9c2 protect	Tb MetRS inh	PKA-R1A activ	Rin1 Abl conf	GFP quench	others
CCCc1cc(=O)oc2cc(OCC(=O)N3CC[C@@]4(O)CCCC[C@H]4C3)ccc12	0	.	3	-1	.	.	.
CC1CCCC(C)N1CCCNC(=O)c1csc2c1CCCCC2 (stereo unspecified)	1	1	-3	0	4	.	.
COC(=O)c1ccc(COC(=O)c2ccc(-n3cnnn3)cc2)o1	23*	3	-3	-1	-5	20*	-1	GFP quench dose=>67
CCCOc1ccc(/C=N\NC(=O)CCc2n[nH]c(=O)[nH]c2=O)cc1OC	7.8*	-8	3	0	0	8.8*	0
COc1cccc(OC)c1CNC(=O)CCSCc1ccccc1F	3	-6	-3	-1	-9	.	.
COC(C(=O)C(O)C(C)O)C1Cc2cc3cc(OC4CC(OC5CC(O)C(O)C(C)O5)C(O)C(C)O4)c(C)c(O)c3c(O)c2C(=O)C1OC1CC(OC2CC(OC3CC(O)C(OC)C(C)O3)C(O)C(C)O2)C(O)C(C)O1 (stereo unspecified)	13*	-1	8	0	-5	0	-1
Nc1cc(=O)[nH]c(SCC(=O)Nc2cccc(Cl)c2Cl)n1	5	-12	-4	0	-9	.	.
Cc1ccc(-c2nnc(N3CCN(C(=O)c4cccs4)CC3)c3ccccc23)cc1	6.3*	2	4	0	3	3	-1
O=C(Cc1c(F)cccc1Cl)NNC(=O)Nc1ccc2c(c1)OCO2	14*	3	3	1	10	1	1
CCOC(=O)CCCCC(=O)c1[nH]c(=O)[nH]c1CSCCO	78*	-4	1	0	-5	82*	0	GFP quench dose=>68
CC(Sc1nccn1C)C(=O)Nc1ccc(C(N)=O)cc1 (stereo unspecified)	10*	1	17	0	10	-2	0
Cc1ccc(NC(=O)c2cc(-c3cc(Cl)ccc3C)n[nH]2)cc1NS(C)(=O)=O	-3	.	-3	0	.	.	.
O=C1C=CC(=O)c2c(O)c(N3CCN(CCO)CC3)c(Cl)c(O)c21	48*	-12	-15	0	-3	51*	24*
CC1CN(S(=O)(=O)c2ccc(C(=O)N3CCc4ccccc43)cc2)CC(C)O1 (stereo unspecified)	-1	6	-10	0	1	.	.
COc1ccccc1C(=O)OCCNC(=O)Cn1cnc2c1c(=O)n(C)c(=O)n2C	-2	-9	3	-1	1	.	.
Cc1cccc(NC(=O)CSc2nnc(CNC(=O)c3cccs3)o2)c1C	1	-13	1	0	2	.	.
CN(CC(=O)Nc1ccc(Cl)c(C(F)(F)F)c1)C(=O)CCc1nc2ccccc2c(=O)[nH]1	0	-7	49	0	2	.	.
CC(C)(C)NC(=O)c1ccc(COc2ccc(Cl)cc2Cl)o1	1	4	-12	1	3	.	.
O=C(OCCCOC(=O)c1ccc(O)cc1)c1ccc(O)cc1	19*	6	5	0	-9	17*	0
CC12CCC(=O)N1C(C(=O)Nc1nnc(SCc3ccccc3F)s1)CS2 (stereo unspecified)	32*	5	5	0	-3	52*	-1	GFP quench dose=>68
Cc1ccnc(SCC(=O)NC2CC2)n1	1	0	7	0	-3	.	.
CC(=O)NC1=NN(C(C)=O)C(C)(c2ccco2)S1 (stereo unspecified)	8.7*	1	8	-1	3	-3	1
COc1ccc(C=NNC(=S)NC23CC4CC(CC(C4)C2)C3)cc1OC	0	0	-16	0	-7	.	.
CN(C)C1CCN(Cc2cc(COCc3ccccc3)c3cccnc3c2O)C1 (stereo unspecified)	10	3	35	0	8	.	.
CC(=O)Nc1ccc(-c2ccnc3c2CC(C(=O)NCc2ccc(N4CCN(C)CC4)cc2)O3)cc1 (stereo unspecified)	14*	.	-3	0	.	14*	-1
SMILES	Rin1 Abl inh	PKA-R2B activ	H9c2 protect	Tb MetRS inh	PKA-R1A activ	Rin1 Abl conf	GFP quench	others
COC(=O)c1sccc1NC(=O)COc1ccccc1Cl	7.4*	-2	-2	0	-1	-2	1
CCOC(=O)CCCCC(=O)c1[nH]c(=O)[nH]c1Cn1cnc2ccccc21	71*	-16	-2	0	-8	79*	1	GFP quench dose=>68
Oc1ccc(/C=N/Nc2ncnc3c2ncn3Cc2ccccc2)cc1O	12*	2	38	1	6	11*	9.1*
CCc1nn(CC(=O)N2CCC(C(N)=O)CC2)c(=O)c2cc3occc3n12	12*	-5	7	1	1	-1	0
Cc1cccc(NC(=O)C(c2ccccc2Cl)N2CCOCC2)c1 (stereo unspecified)	8.2*	6	-3	-1	0	-1	1
Cc1cc(Oc2ccc(=O)n(C)n2)nc(SCCOc2ccccc2)n1	33*	5	1	0	6	-5	0
CCC(c1nc2ccccc2c(=O)n1CCN1CCOCC1)N1C(=O)c2ccccc2C1=O (stereo unspecified)	-1	-3	0	-1	9	.	.
Cc1ccc(-c2nnc(-n3ncc(C#N)c3N)c3ccccc23)cc1C	9.3*	6	-2	0	1	-1	-1
CC(Nc1cccc2ccccc12)C(=O)N/N=C/c1ccccn1 (stereo unspecified)	11*	2	-12	-1	-3	-2	2
CCc1sc(C(=O)NCCCn2ccnc2)cc1Br	3	10	0	0	-7	.	.
O=C(CCNC(=O)c1ccc(Br)cc1)NCCCN1CCCC1=O	3	-10	4	0	7	.	.
COc1ccc(/C=N/NC(=O)Cn2c(Cc3ccc(OC)c(OC)c3)nc3ccccc32)cc1	14*	-9	6	-1	-8	19*	-2	GFP quench dose=>68
Clc1ccc(C2[C@H]3CN(Cc4cccnc4)[C@H](c4ccccc4)C34CC2(c2cccnc2)C4)cn1 (stereo partly specified)	59*	-13	8	0	-6	72*	0
C=CCN1C=CC(=O)CC1	3	-14	-4	-1	2	.	.
Cc1cc(NC(=O)CSc2cn(CCNC(=O)c3ccccc3)c3ccccc23)no1	24*	-5	11	0	-10	14*	2
Cc1cc(C)nc(Nc2nc3ccccc3s2)n1	-5	-5	5	0	-14	.	.

Bioassay records: PubChem BioAssay, several laboratories
